Experimental data of several laboratories.
Each line is one published result; the experiments were not run side by side.
MAK: Serine/threonine-protein kinase MAK (MAK, Homo sapiens, UniProt P20794)
MTNR1B: Melatonin receptor type 1B (MTNR1B, Homo sapiens, UniProt P49286)
PDE4D: 3',5'-cyclic-AMP phosphodiesterase 4D (PDE4D, Homo sapiens, UniProt Q08499)

| SMILES | target | assay | test system | setting | quantity | value |
| --- | --- | --- | --- | --- | --- | --- |
| Nc1ncc(-c2nc(N3CCOCC3)nc(N3CCOCC3)n2)c(C(F)F)n1 | MAK | binding, competition with immobilised ligand |  | 10 µM | remaining binding | 100% |
| COc1ccc2cccc(C(CO)CNC(=O)CF)c2c1 (stereo not shown) | MTNR1B | cAMP, agonist, TR-FRET | CHO-K1 | 20 min | Emax | 93% |
| COc1ncccc1-c1cnn2ccc(N3CCN(C(=O)OC(C)C)CC3)nc12 | Non-receptor tyrosine-protein kinase TNK1 (TNK1, Homo sapiens, UniProt Q13470) | binding, competition with immobilised ligand |  | 1 µM | remaining binding | 100% |
| CN[C@@H](C)[C@H](O)c1ccccc1 | PDE4D | enzyme activity, inhibitor, radiometric |  | 50 µM | inhibition | -7.03% |
| CN[C@]1(c2ccccc2Cl)CCCCC1=O | Mitogen-activated protein kinase 1 (MAPK1, Homo sapiens, UniProt P28482) | enzyme activity, inhibitor |  | 30 µM | inhibition | -3% |
| CC(=O)O[C@H]1C[C@H]2[C@@H]([C@H](OC(C)=O)C[C@@H]3CC(NCCCNc4ccnc5cc(Cl)ccc45)CC[C@@]32C)[C@@H]2CC[C@H]([C@H](C)CCCNCCCNc3ccnc4cc(Cl)ccc34)[C@@]12C (mixture of isomers) | Botulinum neurotoxin type A, protease (Clostridium botulinum, UniProt P0DPI0) | enzyme activity, inhibitor |  | 10 µM | inhibition | 99% |
| COc1ccc2[nH]cc(CCNC(=O)CI)c2c1 | MTNR1B | cAMP, agonist, TR-FRET | CHO-K1 | 20 min | Emax | 103% |
| C=C(C)[C@@H]1CC=C2C(=CC[C@]3(C)[C@@H]([C@@H](CCC=C(C)C)C(=O)O)[C@H](O)C[C@@]23C)[C@@]1(C)CCC(=O)O | PDE4D | enzyme activity, inhibitor, radiometric |  | 50 µM | inhibition | 51.7% |
| Cc1nn(C)cc1-c1nc2c(N3CCN(Cc4ccc(Cl)cc4)CC3)c(Cl)cnc2[nH]1 | MAK | binding, competition with immobilised ligand |  | 1 µM | remaining binding | 85% |
| O=C1C[C@@H]2OCC=C3CN4CC[C@]56c7ccccc7N1[C@H]5[C@H]2[C@H]3C[C@H]46 | Cyclin-dependent kinase 7, with cyclin H (CDK7, Homo sapiens, UniProt P50613) | enzyme activity, inhibitor, ADP detection |  | 10 µM | inhibition | 38.1% |
